# Experimental data reported in ChEMBL document CHEMBL3621107, “Ring fusion strategy for synthesis and lead optimization of sulfur-substituted anthra[1,2-c][1,2,5]thiadiazole-6,11-dione derivatives as promising scaffold of antitumor agents” (Eur J Med Chem, 2015).
# How the values were obtained:
# [1] = system: NCI/ADR-RES; experiment: Cytotoxicity against human NCI/ADR-RES cells assessed as cell growth at 10 uM after 48 hrs by SRB assay relative to control; format: functional; details: read-out: Activity
# Procedure, shortened: (§1)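 First-stage NCI DTP one-dose screen against the 60 human tumour cell line panel. Compounds were tested at a single 10 μM level, and results are given as growth percentage.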
# [2] = system: MDA-MB-231; experiment: Cytotoxicity against human MDA-MB-231 cells assessed as cell growth at 10 uM after 48 hrs by SRB assay relative to control; format: functional; details: MDA-MB-231, 48 h, read-out: Activity; procedure, shortened: as §1
# [3] = system: PC-3; experiment: Cytotoxicity against human PC3 cells after 48 hrs by SRB assay; format: functional, cell-based; details: PC-3, 48 h
# Procedure, shortened: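 Second-stage NCI-60 panel run by the NCI Developmental Therapeutics Program, covering nine tumour subpanels. Five concentrations were tested: 0.01, 0.1, 1, 10 and 100 μM. Percentage growth at each level was plotted against log10 drug concentration. GI50, TGI and LC50 were read from these dose-response curves. Subpanel MID values were divided into the full-panel MID to give selectivity ratios.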
# [4] = system: Malme-3M; experiment: Cytotoxicity against human MALME-3M cells assessed as cell growth at 10 uM after 48 hrs by SRB assay relative to control; format: functional; details: read-out: Activity
# Procedure, shortened: (§2)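 First-stage NCI-60 screen by the NCI Developmental Therapeutics Program. Each compound was tested once at a single concentration of 10 μM against the 60-cell-line panel. Growth percentage was reported for each cell line.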
# [5] = system: OVCAR-8; experiment: Cytotoxicity against human OVCAR8 cells assessed as cell growth at 10 uM after 48 hrs by SRB assay relative to control; format: functional; details: OVCAR-8, 48 h, read-out: Activity; procedure, shortened: as §1
# [6] = system: COLO 205; experiment: Cytotoxicity against human COLO205 cells assessed as cell growth at 10 uM after 48 hrs by SRB assay relative to control; format: functional; details: COLO 205, 48 h, read-out: Activity; procedure, shortened: as §2
# [7] = system: HCT-116; experiment: Cytotoxicity against human HCT116 cells assessed as cell growth at 10 uM after 48 hrs by SRB assay relative to control; format: functional; details: HCT-116, 48 h, read-out: Activity; procedure, shortened: as §2
# [8] = system: A549; experiment: Cytotoxicity against human A549 cells assessed as cell growth at 10 uM after 48 hrs by SRB assay relative to control; format: functional; details: A549, 48 h, read-out: Activity; procedure, shortened: as §2
# [9] = system: SF-295; experiment: Cytotoxicity against human SF295 cells assessed as cell growth at 10 uM after 48 hrs by SRB assay relative to control; format: functional; details: SF-295, 48 h, read-out: Activity; procedure, shortened: as §1
# [10] = system: SN12C; experiment: Cytotoxicity against human SN12C cells assessed as cell growth at 10 uM after 48 hrs by SRB assay relative to control; format: functional; details: read-out: Activity; procedure, shortened: as §1
# [11] = system: UACC-257; experiment: Cytotoxicity against human UACC257 cells assessed as cell growth at 10 uM after 48 hrs by SRB assay relative to control; format: functional; details: UACC-257, 48 h, read-out: Activity
# Procedure, shortened: (§3)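 NCI-60 one-dose screen run by NCI DTP: each cell line exposed to a single 10 µM dose, and percentage growth recorded against untreated growth.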
# [12] = system: KM12; experiment: Cytotoxicity against human KM12 cells assessed as cell growth at 10 uM after 48 hrs by SRB assay relative to control; format: functional; details: KM12, 48 h, read-out: Activity; procedure, shortened: as §2
# [13] = system: OVCAR-5; experiment: Cytotoxicity against human OVCAR5 cells assessed as cell growth at 10 uM after 48 hrs by SRB assay relative to control; format: functional; details: OVCAR-5, 48 h, read-out: Activity; procedure, shortened: as §1
# [14] = system: SNB-19; experiment: Cytotoxicity against human SNB19 cells assessed as cell growth at 10 uM after 48 hrs by SRB assay relative to control; format: functional; details: SNB-19, 48 h, read-out: Activity; procedure, shortened: as §3
# [15] = system: SK-MEL-28; experiment: Cytotoxicity against human SK-MEL-28 cells assessed as cell growth at 10 uM after 48 hrs by SRB assay relative to control; format: functional; details: SK-MEL-28, 48 h, read-out: Activity; procedure, shortened: as §1
# [16] = system: NCI-H226; experiment: Cytotoxicity against human NCI-H226 cells assessed as cell growth at 10 uM after 48 hrs by SRB assay relative to control; format: functional; details: NCI-H226, 48 h, read-out: Activity; procedure, shortened: as §1
# [17] = system: HCT-15; experiment: Cytotoxicity against human HCT15 cells assessed as cell growth at 10 uM after 48 hrs by SRB assay relative to control; format: functional; details: HCT-15, 48 h, read-out: Activity; procedure, shortened: as §2
# [18] = system: TK-10; experiment: Cytotoxicity against human TK10 cells assessed as cell growth at 10 uM after 48 hrs by SRB assay relative to control; format: functional; details: TK-10, 48 h, read-out: Activity; procedure, shortened: as §3
# [19] = system: SR; experiment: Cytotoxicity against human SR cells assessed as cell growth at 10 uM after 48 hrs by SRB assay relative to control; format: functional; details: read-out: Activity; procedure, shortened: as §3
# [20] = system: SF-539; experiment: Cytotoxicity against human SF539 cells assessed as cell growth at 10 uM after 48 hrs by SRB assay relative to control; format: functional; details: SF-539, 48 h, read-out: Activity; procedure, shortened: as §1
# [21] = system: MCF7; experiment: Cytotoxicity against human MCF7 cells assessed as cell growth at 10 uM after 48 hrs by SRB assay relative to control; format: functional; details: MCF7, 48 h, read-out: Activity; procedure, shortened: as §2
# [22] = system: NCI-H460; experiment: Cytotoxicity against human NCI-H460 cells assessed as cell growth at 10 uM after 48 hrs by SRB assay relative to control; format: functional; details: NCI-H460, 48 h, read-out: Activity; procedure, shortened: as §1
# [23] = system: HL-60(TB); experiment: Cytotoxicity against human HL-60(TB) cells assessed as cell growth at 10 uM after 48 hrs by SRB assay relative to control; format: functional; details: HL-60, 48 h, read-out: Activity
# Procedure, shortened: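 NCI Developmental Therapeutics Program 60-cell-line screen, first stage: a single dose of 10 μM against the panel, reported as percentage growth.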
# [24] = system: 786-0; experiment: Cytotoxicity against human 786-0 cells assessed as cell growth at 10 uM after 48 hrs by SRB assay relative to control; format: functional; details: 786-0, 48 h, read-out: Activity; procedure, shortened: as §2
# [25] = system: UACC-62; experiment: Cytotoxicity against human UACC62 cells assessed as cell growth at 10 uM after 48 hrs by SRB assay relative to control; format: functional; details: UACC-62, 48 h, read-out: Activity; procedure, shortened: as §3
# [26] = system: HOP-62; experiment: Cytotoxicity against human HOP62 cells assessed as cell growth at 10 uM after 48 hrs by SRB assay relative to control; format: functional; details: HOP-62, 48 h, read-out: Activity; procedure, shortened: as §2
# [27] = system: SK-MEL-2; experiment: Cytotoxicity against human SK-MEL-2 cells assessed as cell growth at 10 uM after 48 hrs by SRB assay relative to control; format: functional; details: SK-MEL-2, 48 h, read-out: Activity; procedure, shortened: as §1
# [28] = system: SK-OV-3; experiment: Cytotoxicity against human SKOV3 cells assessed as cell growth at 10 uM after 48 hrs by SRB assay relative to control; format: functional; details: SK-OV-3, 48 h, read-out: Activity; procedure, shortened: as §1
# [29] = system: UO-31; experiment: Cytotoxicity against human UO31 cells assessed as cell growth at 10 uM after 48 hrs by SRB assay relative to control; format: functional; details: UO-31, 48 h, read-out: Activity; procedure, shortened: as §3
# [30] = system: NCI-H23; experiment: Cytotoxicity against human NCI-H23 cells assessed as cell growth at 10 uM after 48 hrs by SRB assay relative to control; format: functional; details: NCI-H23, 48 h, read-out: Activity; procedure, shortened: as §1
SMILES,growth at 10 µM [1],growth at 10 µM [2],IC50 [3],growth at 10 µM [4],growth at 10 µM [5],growth at 10 µM [6],growth at 10 µM [7],growth at 10 µM [8],growth at 10 µM [9],growth at 10 µM [10],growth at 10 µM [11],growth at 10 µM [12],growth at 10 µM [14],growth at 10 µM [15],growth at 10 µM [16],growth at 10 µM [17],growth at 10 µM [18],growth at 10 µM [19],growth at 10 µM [20],growth at 10 µM [21],also measured
O=C1c2ccccc2C(=O)c2c1cc(Sc1ccccc1Br)c1nsnc21,-29.9%,16.9%,5.76 µM,35.3%,2.47%,97.4%,16.6%,95.4%,100%,22.6%,4.75%,57.9%,71.4%,64.7%,92.1%,39.7%,76.5%,2.94%,-5.66%,-6.39%,growth at 10 µM [13]: 121%; growth at 10 µM [22]: 58.2%; growth at 10 µM [23]: -44%; growth at 10 µM [24]: -6.19%; growth at 10 µM [25]: 39.6%; growth at 10 µM [26]: 4.88%; growth at 10 µM [27]: 35%; growth at 10 µM [28]: 66.7%; growth at 10 µM [29]: 56.1%; growth at 10 µM [30]: 18%
CC(C)Sc1cc2c(c3nsnc13)C(=O)c1ccccc1C2=O,-24.9%,-35.9%,3.69 µM,-86%,-22.6%,102%,-36.7%,-8.14%,-16.6%,-28.6%,-91.7%,19.3%,21.9%,-8.32%,10.2%,15.3%,30.3%,-48%,-47%,-68.8%,growth at 10 µM [13]: -27.9%; growth at 10 µM [22]: 4.92%; growth at 10 µM [23]: -41.2%; growth at 10 µM [24]: 12.4%; growth at 10 µM [25]: -57.1%; growth at 10 µM [26]: 13.2%; growth at 10 µM [27]: -55.6%; growth at 10 µM [29]: -28.4%; growth at 10 µM [30]: -42.2%
Cc1cccc(C)c1Sc1cc2c(c3nsnc13)C(=O)c1ccccc1C2=O,59.7%,30.6%,6.74 µM,73.7%,59%,98.8%,65%,90.2%,91.1%,67.7%,86.6%,96%,94.8%,89.3%,78.3%,47.5%,119%,35.5%,84.5%,68.6%,growth at 10 µM [13]: 114%; growth at 10 µM [22]: 87.4%; growth at 10 µM [23]: 47.8%; growth at 10 µM [24]: 115%; growth at 10 µM [25]: 91.7%; growth at 10 µM [26]: 90%; growth at 10 µM [27]: 67.5%; growth at 10 µM [29]: 66.7%; growth at 10 µM [30]: 67.4%
O=C1c2ccccc2C(=O)c2c1cc(Sc1ccc(Cl)cc1)c1nsnc21,102%,89%,> 15 µM,105%,88.6%,121%,98.2%,104%,97.3%,87%,95.5%,102%,105%,130%,104%,98.1%,140%,111%,107%,86.1%,growth at 10 µM [22]: 103%; growth at 10 µM [23]: 87.3%; growth at 10 µM [24]: 109%; growth at 10 µM [25]: 90.7%; growth at 10 µM [26]: 102%; growth at 10 µM [27]: 109%; growth at 10 µM [28]: 109%; growth at 10 µM [29]: 79.5%; growth at 10 µM [30]: 100%
